The record followed here is ChEMBL document CHEMBL4321831, “Vaccine Adjuvants Derivatized from Momordica Saponins I and II” (J Med Chem, 2019).

Series [1] is described as follows: Acute toxicity in BALB/c mouse assessed as normal animal behaviour with healthy fur at 100 to 2000 ug, sc measured at day 5 post injection. The series is classed as organism-based. Conditions: in vivo. The essentials: (§1)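 Female BALB/c mice, 10 weeks old, 5 per group, given a single subcutaneous injection in the neck of adjuvant in 0.1 mL PBS at doses from 100 to 5000 μg, with untreated controls. Survival was counted 5 days after injection. Surviving mice were checked through day 7 for fur condition, behaviour, lethargy and lesion formation.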

A short description of series [2]: Toxicity in OVA-immunized BALB/c mouse assessed as changes in body weight at 100 ug, sc administered immediately and on day 14, 28 and measured at week 6. The series is classed as organism-based. The conditions noted are these: in vivo. Put shortly:
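Female BALB/c mice (8–10 weeks, six per group) received sc OVA (20 μg) with adjuvant (100 μg) on days 0, 14 and 28. Body weight was recorded before each immunization and 2 weeks after the final one.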

Series [3] concerns Mus musculus. The series can be described thus: Immuno-adjuvant activity in OVA-immunized BALB/c mouse assessed as potentiation of antibody response to OVA by measuring serum anti-OVA IgG2a level at 100 ug, sc administered immediately and on day 14, 28 and measured at week 6 by ELISA (reference value: 0.1 ug/ml). The series is classed as functional. The essentials: (§2)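 Female BALB/c mice (8–10 weeks, six per group) got sc OVA (20 μg) plus adjuvant (100 μg) on days 0, 14 and 28. Tail-vein serum was taken before each dose and 2 weeks after the last. ELISA plates were coated with OVA (0.1 μg/mL) in borate-buffered saline, pH 8.2. Serial 2-fold serum dilutions were run in duplicate, detected with HRP anti-mouse IgG/IgG1/IgG2a and o-phenylenediamine, and read at 490 nm.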

Series [4] deals with Mus musculus. The series can be described thus: Immuno-adjuvant activity in OVA-immunized BALB/c mouse assessed as potentiation of antibody response to OVA by measuring increase in serum anti-OVA IgG1 activity at 100 ug, sc administered immediately and on day 14, 28 and measured at week 2 to 4 by ELISA. The series is classed as functional, organism-based. Put shortly: as §2
A general note: An ELISA detects its analyte on a solid surface through an enzyme-linked reagent.

The test system of series [5] is Mus musculus. The series can be described thus: Immuno-adjuvant activity in OVA-immunized BALB/c mouse assessed as potentiation of antibody response to OVA by measuring serum anti-OVA IgG1 level at 100 ug, sc administered immediately and on day 14, 28 and measured at week 6 by ELISA (reference value: 113 +/- 37 ug/ml). In kind it is functional. Put shortly: as §2

Series [6] in a line: Acute toxicity in BALB/c mouse assessed as mouse survival at 5000 ug, sc measured after 5 days. The series is classed as organism-based. Conditions: in vivo. The essentials:
as §1

Series [7] deals with Mus musculus. The series can be described thus: Immuno-adjuvant activity in OVA-immunized BALB/c mouse assessed as potentiation of antibody response to OVA by measuring increase in serum anti-OVA IgG1 activity at 100 ug, sc administered immediately and on day 14, 28 and measured at week 6 by ELISA. In kind it is functional, organism-based. The essentials: as §2
In series [8] the test system is Mus musculus. The series can be described thus: Immuno-adjuvant activity in recombinant Porphyromonas gingivalis HagB-immunized BALB/c mouse assessed as potentiation of antibody response to rHagB by measuring increase in serum anti-rHagB IgG activity at 100 ug, sc administered immediately and on day 14, 28 and measured at week 6 by ELISA. In kind it is functional, organism-based.

Series [9] relates to Mus musculus. The series can be described thus: Immuno-adjuvant activity in recombinant Porphyromonas gingivalis HagB-immunized BALB/c mouse assessed as potentiation of antibody response to rHagB by measuring increase in serum anti-rHagB IgG1 activity at 100 ug, sc administered immediately and on day 14, 28 and measured at week 2 to 4 by ELISA. The series is classed as functional, organism-based.

The subject of series [10] is Mus musculus. The series can be described thus: Immuno-adjuvant activity in OVA-immunized BALB/c mouse assessed as potentiation of antibody response to OVA by measuring ratio of serum anti-OVA IgG2a to serum anti-OVA IG1 level at 100 ug, sc administered immediately and on day 14, 28 and measured at week 6 by ELISA. The series is classed as functional.
Series [11] concerns Mus musculus. Put plainly: Immuno-adjuvant activity in OVA-immunized BALB/c mouse assessed as potentiation of antibody response to OVA by measuring serum anti-OVA IgG2a activity at 100 ug, sc administered immediately and on day 14, 28 and measured at week 2 by ELISA. In kind it is functional, organism-based. The essentials:
as §2

The test system of series [12] is Mus musculus. Put plainly: Immuno-adjuvant activity in recombinant Porphyromonas gingivalis HagB-immunized BALB/c mouse assessed as potentiation of antibody response to rHagB by measuring increase in serum anti-rHagB IgG activity at 100 ug, sc administered immediately and on day 14, 28 and measured at week 2 to 4 by ELISA. The series is classed as functional, organism-based.

The subject of series [13] is Mus musculus. The series can be described thus: Immuno-adjuvant activity in recombinant Porphyromonas gingivalis HagB-immunized BALB/c mouse assessed as potentiation of antibody response to rHagB by measuring serum anti-rHagB IgG1 activity at 100 ug, sc administered immediately and on day 14, 28 and measured at week 6 by ELISA. In kind it is functional, organism-based.

Series [14] deals with Mus musculus. The series can be described thus: Immuno-adjuvant activity in OVA-immunized BALB/c mouse assessed as potentiation of antibody response to OVA by measuring increase in serum anti-OVA IgG2a activity at 100 ug, sc administered immediately and on day 14, 28 and measured at week 4 to 6 by ELISA. The series is classed as functional, organism-based. Put shortly:
as §2

A short description of series [15]: Acute toxicity in BALB/c mouse assessed as mouse survival at 100 to 2000 ug, sc measured after 5 days. The series is classed as organism-based. Conditions: in vivo. Put shortly:
as §1

Series [16] in a line: Acute toxicity in BALB/c mouse assessed as lethargy at 100 to 2000 ug, sc measured at day 7 post injection. In kind it is organism-based. Conditions: in vivo. The essentials: as §1
In series [17] the test system is Mus musculus. Put plainly: Immuno-adjuvant activity in OVA-immunized BALB/c mouse assessed as potentiation of antibody response to OVA by measuring increase in serum anti-OVA IgG activity at 100 ug, sc administered immediately and on day 14, 28 and measured at week 2 to 6 by ELISA. In kind it is functional, organism-based. The essentials:
as §2

Series [18] can be described thus: Acute toxicity in BALB/c mouse assessed as lesion formation at 100 to 2000 ug, sc measured at day 7 post injection. The series is classed as organism-based. The conditions noted are these: in vivo. Put shortly:
as §1

Series [19] has as its system Mus musculus. Put plainly: Immuno-adjuvant activity in recombinant Porphyromonas gingivalis HagB-immunized BALB/c mouse assessed as potentiation of antibody response to rHagB by measuring increase in serum anti-rHagB IgG2a activity at 100 ug, sc administered immediately and on day 14, 28 and measured at week 2 to 6 by ELISA. In kind it is functional, organism-based.

Calls of active or inactive are those of the source. The rule behind the calls is not given here.

As for `CCCCCCCCCCCCNC(=O)[C@H]1O[C@@H](O[C@H]2CC[C@]3(C)[C@H]4CC=C5[C@H]6CC(C)(C)CC[C@]6(C(=O)O[C@@H]6O[C@H](C)[C@H](O)[C@H](O)[C@H]6O[C@@H]6O[C@@H](C)[C@H](O[C@@H]7OC[C@@H](O)[C@H](O)[C@H]7O)[C@@H](O[C@@H]7O[C@H](CO)[C@@H](O)[C@H](O[C@@H]8OC[C@@H](O)[C@H](O)[C@H]8O)[C@H]7O)[C@H]6O)CC[C@@]5(C)[C@]4(C)CC[C@H]3[C@]2(C)C=O)[C@H](O[C@@H]2O[C@H](CO)[C@H](O)[C@H](O)[C@H]2O)[C@@H](O[C@@H]2O[C@@H](C)[C@H](O)[C@@H](O)[C@H]2O)[C@@H]1O`, the Activity entry is “Non-Toxic” in series [1]; “Non-Toxic” in series [2]; 208 µg/mL with Mus musculus [3]; 713 µg/mL in the series with Mus musculus [5]; “Non-Toxic” in series [16]; “Non-Toxic” in series [18]. In addition, the outcome in the series on Mus musculus [4], with Mus musculus [7], with Mus musculus [8], with Mus musculus [9], in the series on Mus musculus [12] and in the series on Mus musculus [14] was Active. In addition, the outcome with Mus musculus [17] and in the series on Mus musculus [19] was Active. The survival at 120 h was 0% in [6] and 100% in series [15]. Moreover, in the series on Mus musculus [10], the Ratio was found to be 0.312. In addition, the outcome with Mus musculus [11] and in the series on Mus musculus [13] was inactive.
